Tests used:
Assay type in all cases: cell-based
[1] = target: T1, Peroxisome proliferator-activated receptor delta (Homo sapiens, UniProt Q03181); test: Transactivation of human PPARdelta expressed in monkey CV-1 cells coexpressing TK-PPRE-Luc after 24 hrs by luciferase reporter gene assay
T1 sequence (Q03181 whole entry): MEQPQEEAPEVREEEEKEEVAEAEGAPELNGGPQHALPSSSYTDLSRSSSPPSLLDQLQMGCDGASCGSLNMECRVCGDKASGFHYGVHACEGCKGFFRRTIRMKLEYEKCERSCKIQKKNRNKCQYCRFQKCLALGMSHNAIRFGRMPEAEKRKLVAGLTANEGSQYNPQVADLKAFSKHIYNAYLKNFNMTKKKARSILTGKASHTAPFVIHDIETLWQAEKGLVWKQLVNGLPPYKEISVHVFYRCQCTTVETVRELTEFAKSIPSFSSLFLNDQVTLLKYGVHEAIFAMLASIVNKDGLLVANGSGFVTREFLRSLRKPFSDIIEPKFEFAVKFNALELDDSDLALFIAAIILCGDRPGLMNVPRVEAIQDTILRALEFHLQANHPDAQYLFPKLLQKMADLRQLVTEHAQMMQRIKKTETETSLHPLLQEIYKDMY
Summary of the method: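 Agonist activity tested in transiently transfected CV-1 cells by reporter assay. EC50 is the molar concentration giving 50% of the maximal reporter activity.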

[2] = target: T2, Peroxisome proliferator-activated receptor alpha (Homo sapiens, UniProt Q07869); test: Transactivation of human PPARalpha expressed in monkey CV-1 cells coexpressing TK-PPRE-Luc after 24 hrs by luciferase reporter gene assay
T2 sequence (Q07869 whole entry): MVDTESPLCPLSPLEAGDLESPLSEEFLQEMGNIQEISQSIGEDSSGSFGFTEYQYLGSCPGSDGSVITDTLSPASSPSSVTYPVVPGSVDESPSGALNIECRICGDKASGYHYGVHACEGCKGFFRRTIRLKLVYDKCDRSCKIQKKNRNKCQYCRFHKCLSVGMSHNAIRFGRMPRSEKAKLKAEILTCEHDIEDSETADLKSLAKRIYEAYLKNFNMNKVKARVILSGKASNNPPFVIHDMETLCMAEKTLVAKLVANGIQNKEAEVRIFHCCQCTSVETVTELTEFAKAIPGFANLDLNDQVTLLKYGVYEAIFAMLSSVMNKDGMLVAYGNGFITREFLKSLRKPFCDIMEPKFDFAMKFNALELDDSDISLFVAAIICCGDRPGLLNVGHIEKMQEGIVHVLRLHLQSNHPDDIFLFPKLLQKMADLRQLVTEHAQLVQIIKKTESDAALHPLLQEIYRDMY

[3] = target: T3, Peroxisome proliferator-activated receptor gamma (Homo sapiens, UniProt P37231); test: Transactivation of human PPARgamma expressed in monkey CV-1 cells coexpressing TK-PPRE-Luc after 24 hrs by luciferase reporter gene assay
T3 sequence (P37231 whole entry): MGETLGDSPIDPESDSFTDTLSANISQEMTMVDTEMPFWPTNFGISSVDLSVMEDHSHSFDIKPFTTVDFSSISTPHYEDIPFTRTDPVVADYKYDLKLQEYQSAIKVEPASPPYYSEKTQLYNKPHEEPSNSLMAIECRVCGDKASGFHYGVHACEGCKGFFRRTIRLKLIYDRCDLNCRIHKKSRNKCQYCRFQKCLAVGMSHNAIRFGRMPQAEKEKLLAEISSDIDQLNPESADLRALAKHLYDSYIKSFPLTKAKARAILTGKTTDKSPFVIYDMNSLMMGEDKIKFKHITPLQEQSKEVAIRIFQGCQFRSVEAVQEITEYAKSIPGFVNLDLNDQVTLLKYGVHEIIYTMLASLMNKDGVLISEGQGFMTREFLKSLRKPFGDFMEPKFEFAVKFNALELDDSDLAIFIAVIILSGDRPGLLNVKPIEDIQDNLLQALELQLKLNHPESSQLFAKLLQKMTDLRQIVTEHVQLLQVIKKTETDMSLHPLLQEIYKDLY

| SMILES | EC50 [1] | EC50 [2] | EC50 [3] |
| --- | --- | --- | --- |
| Cc1cc(SC(Cc2cc(F)c(F)c(F)c2)c2ccc(-c3cccc(C(F)(F)F)c3)cc2)ccc1OCC(=O)O (configuration not stated) | 0.012 µM | > 10 µM | > 10 µM |
| Cc1cc(SC(Cc2cc(F)ccc2F)c2ccc(-c3ccc(F)cc3)cc2)ccc1OCC(=O)O (configuration not stated) | 0.004 µM | > 10 µM | > 10 µM |
| Cc1cc(SC(Cc2cc(Cl)ccc2F)c2ccc(-c3cc(F)c(F)c(F)c3)cc2)ccc1OCC(=O)O (configuration not stated) | 0.0069 µM | > 10 µM | > 10 µM |
| Cc1cc(SC(Cc2cc(F)c(F)c(F)c2)c2ccc(-c3ccccc3)cc2)ccc1OCC(=O)O (configuration not stated) | 0.086 µM | > 10 µM | > 10 µM |
| Cc1cc(SC(Cc2cc(Cl)ccc2F)c2ccc(-c3ccc(F)cc3)cc2)ccc1OCC(=O)O (configuration not stated) | 0.025 µM | > 10 µM | > 10 µM |
| Cc1cc(SC(Cc2cc(F)c(F)c(F)c2)c2ccc(-c3ccc(C(F)(F)F)cc3)nc2)ccc1OCC(=O)O (configuration not stated) | 0.056 µM | > 10 µM | > 10 µM |
| Cc1cc(SC(Cc2cc(C(F)(F)F)ccc2F)c2ccc(-c3cccc(C(F)(F)F)c3)cc2)ccc1OCC(=O)O (configuration not stated) | 0.0058 µM | > 10 µM | > 10 µM |
| Cc1cc(SC(Cc2ccccc2)c2ccc(-c3ccc(C(F)(F)F)cc3)nc2)ccc1OCC(=O)O (configuration not stated) | – | > 10 µM | > 10 µM |
| Cc1cc(SC(Cc2ccccc2)c2ccc(-c3cc(F)c(F)c(F)c3)cc2)ccc1OCC(=O)O (configuration not stated) | 0.0045 µM | > 10 µM | > 10 µM |
| Cc1cc(SC(Cc2cc(F)ccc2F)c2ccc(-c3cccc(C(F)(F)F)c3)cc2)ccc1OCC(=O)O (configuration not stated) | 0.0091 µM | > 10 µM | > 10 µM |
| Cc1cc(SC(Cc2cc(C(F)(F)F)ccc2F)c2ccc(-c3ccccc3)cc2)ccc1OCC(=O)O (configuration not stated) | 0.01 µM | > 10 µM | > 10 µM |
